From ChEMBL document CHEMBL3351540, “Novel antiproliferative chimeric compounds with marked histone deacetylase inhibitory activity” (ACS Med Chem Lett, 2014)
The source made the active and inactive calls. The rule behind the calls is not given here.

How the values were obtained:
[1] = tested on: K562; assay: Antiproliferative activity against human K562 cells assessed as growth inhibition after 48 hrs by trypan blue dye exclusion method; format: functional, cell-based; conditions: K562, 48 h
[2] = tested on: K562; assay: Induction of apoptosis in human K562 cells using annexin-V/PI staining by flow cytometry; format: functional, cell-based
Method in brief: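 K562 cells treated for 48 h; apoptosis scored by annexin V test. AC50 is the concentration inducing apoptosis in 50% of cells. Triplicate points, SD error bars.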

[3] = Cell cycle arrest in human U937 cells assessed as block at G1 phase at 5 uM after 24 to 96 hrs using propidium iodide staining by FACScan flow cytometry; conditions: U-937
[4] = tested on: MCF7; assay: Cell cycle arrest in human MCF7 cells assessed as block at G2 phase at 5 uM after 24 to 96 hrs using propidium iodide staining by FACScan flow cytometry
[5] = tested on: MCF7; assay: Antiproliferative activity against human MCF7 cells assessed as reduction in doubling time at 5 uM after 10 to 18 hrs by real-time mode analysis; format: functional, cell-based
Method in brief: (§1)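 Real-time proliferation of MCF-7 cells treated with 5 μM compound, recorded as cell index versus time over 36 h. Doubling time was calculated over the 10−18 h interval.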

[6] = tested on: K562; assay: Cell cycle arrest in human K562 cells assessed as block at G1 phase at 40 uM after 24 hrs using propidium iodide staining by FACScan flow cytometry; format: functional, cell-based
[7] = tested on: K562; assay: Cell cycle arrest in human K562 cells assessed as block at G2-M phase at 40 uM after 24 hrs using propidium iodide staining by FACScan flow cytometry; format: functional, cell-based
[8] = Cell cycle arrest in human U937 cells assessed as block at G1 phase at 5 uM after 24 to 96 hrs using propidium iodide staining by FACScan flow cytometry; format: functional, cell-based; conditions: U-937
[9] = tested on: U-937; assay: Induction of apoptosis in human U937 cells using annexin-V/PI staining after 48 hrs by flow cytometry; format: functional, cell-based
Method in brief: (§2)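 U937 cells treated with 5 μM compound for 48 h, with SAHA at 5 μM as positive control. Apoptosis and necrosis measured by annexin V/PI double staining and flow cytometry. Triplicate points, SD error bars.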

[10] = tested on: MCF7; assay: Cell cycle arrest in human MCF7 cells assessed as block at G2-M phase at 5 uM after 24 to 96 hrs using propidium iodide staining by FACScan flow cytometry; format: functional, cell-based
[11] = target: Histone deacetylase 1 (Homo sapiens, UniProt Q13547); assay: Inhibition of human recombinant HDAC1 using modified Boc-Lys(Ac)-AMC MAL as substrate after 1 hr by fluorescent activity assay
Histone deacetylase 1, sequence (Q13547 whole entry): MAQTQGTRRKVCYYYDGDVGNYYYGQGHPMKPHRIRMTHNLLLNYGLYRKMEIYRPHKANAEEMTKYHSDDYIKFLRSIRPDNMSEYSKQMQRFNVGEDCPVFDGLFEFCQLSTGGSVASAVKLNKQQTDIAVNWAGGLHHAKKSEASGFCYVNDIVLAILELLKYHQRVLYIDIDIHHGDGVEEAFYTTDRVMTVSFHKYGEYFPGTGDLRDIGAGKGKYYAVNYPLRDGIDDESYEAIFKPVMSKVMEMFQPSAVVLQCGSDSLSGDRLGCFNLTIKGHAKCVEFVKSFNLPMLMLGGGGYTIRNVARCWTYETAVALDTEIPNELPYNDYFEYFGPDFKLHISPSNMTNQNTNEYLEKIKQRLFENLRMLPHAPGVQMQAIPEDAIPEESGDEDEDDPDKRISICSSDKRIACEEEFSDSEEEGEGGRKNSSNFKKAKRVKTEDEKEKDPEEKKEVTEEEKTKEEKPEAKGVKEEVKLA

[12] = target: T1, Protein deacetylase HDAC6 (Homo sapiens, UniProt Q9UBN7); assay: Inhibition of human recombinant HDAC6 using Z-MAL as substrate after 1 hr by fluorescent activity assay
T1 sequence (Q9UBN7 whole entry): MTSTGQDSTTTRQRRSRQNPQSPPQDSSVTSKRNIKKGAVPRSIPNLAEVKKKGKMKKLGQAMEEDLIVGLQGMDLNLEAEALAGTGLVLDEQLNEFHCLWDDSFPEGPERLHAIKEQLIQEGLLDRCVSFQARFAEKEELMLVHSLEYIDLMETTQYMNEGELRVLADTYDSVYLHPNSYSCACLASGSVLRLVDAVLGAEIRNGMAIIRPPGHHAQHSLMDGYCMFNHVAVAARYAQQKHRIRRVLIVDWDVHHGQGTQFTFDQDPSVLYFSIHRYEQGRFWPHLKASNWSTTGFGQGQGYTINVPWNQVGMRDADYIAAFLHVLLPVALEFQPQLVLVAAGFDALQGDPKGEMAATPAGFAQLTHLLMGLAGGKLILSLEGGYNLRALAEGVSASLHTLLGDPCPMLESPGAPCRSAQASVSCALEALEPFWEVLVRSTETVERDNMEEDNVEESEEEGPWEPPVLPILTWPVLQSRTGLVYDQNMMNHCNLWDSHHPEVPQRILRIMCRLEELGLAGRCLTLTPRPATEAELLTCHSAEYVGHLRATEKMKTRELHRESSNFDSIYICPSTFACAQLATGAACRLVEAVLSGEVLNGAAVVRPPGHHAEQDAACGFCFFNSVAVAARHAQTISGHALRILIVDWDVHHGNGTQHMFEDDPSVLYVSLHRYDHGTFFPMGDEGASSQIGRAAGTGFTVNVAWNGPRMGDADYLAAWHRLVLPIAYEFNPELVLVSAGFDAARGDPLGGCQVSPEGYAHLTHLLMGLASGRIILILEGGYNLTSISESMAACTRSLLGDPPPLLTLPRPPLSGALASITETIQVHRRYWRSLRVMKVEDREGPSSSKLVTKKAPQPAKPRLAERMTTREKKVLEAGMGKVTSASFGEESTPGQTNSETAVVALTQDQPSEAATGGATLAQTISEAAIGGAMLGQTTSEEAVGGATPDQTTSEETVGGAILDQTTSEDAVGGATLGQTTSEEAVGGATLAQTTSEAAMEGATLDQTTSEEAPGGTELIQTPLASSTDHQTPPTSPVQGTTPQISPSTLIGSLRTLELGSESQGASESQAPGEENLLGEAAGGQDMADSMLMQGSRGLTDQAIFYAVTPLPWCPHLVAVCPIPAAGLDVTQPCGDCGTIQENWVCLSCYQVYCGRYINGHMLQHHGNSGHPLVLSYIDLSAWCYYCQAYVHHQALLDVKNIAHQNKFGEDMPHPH

[13] = tested on: MCF7; assay: Antiproliferative activity against human MCF7 cells at 5 uM after 10 hrs by real-time mode analysis; format: functional, cell-based; method in brief: as §1
[14] = tested on: MCF7; assay: Antimigratory activity against human MCF7 cells assessed as reduction in slope values at 5 uM up to 24 hrs by real-time mode analysis; format: functional; design: scale not given: the % may be the effect or the level left
Method in brief: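 MCF-7 cells exposed to 5 μM compound and tracked in real time as cell index versus time over 27 h. Migration was expressed as the slope of the cell index within 24 h.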

[15] = tested on: U-937; assay: Induction of apoptosis in human U937 cells using annexin-V/PI staining after 48 hrs by flow cytometry relative to SAHA; format: functional; method in brief: as §2
[16] = target: Histone deacetylase 4 (Homo sapiens, UniProt P56524); assay: Inhibition of human recombinant HDAC4 using (S)-[5-Acetylamino-1-(2-oxo-4-trifluorometyl-2Hchromen-7-ylcarbamoyl)pentl]carbami acid tert-Butyl Ester as substrate after 1 hr by fluorescent activity assay
Histone deacetylase 4, sequence (P56524 whole entry): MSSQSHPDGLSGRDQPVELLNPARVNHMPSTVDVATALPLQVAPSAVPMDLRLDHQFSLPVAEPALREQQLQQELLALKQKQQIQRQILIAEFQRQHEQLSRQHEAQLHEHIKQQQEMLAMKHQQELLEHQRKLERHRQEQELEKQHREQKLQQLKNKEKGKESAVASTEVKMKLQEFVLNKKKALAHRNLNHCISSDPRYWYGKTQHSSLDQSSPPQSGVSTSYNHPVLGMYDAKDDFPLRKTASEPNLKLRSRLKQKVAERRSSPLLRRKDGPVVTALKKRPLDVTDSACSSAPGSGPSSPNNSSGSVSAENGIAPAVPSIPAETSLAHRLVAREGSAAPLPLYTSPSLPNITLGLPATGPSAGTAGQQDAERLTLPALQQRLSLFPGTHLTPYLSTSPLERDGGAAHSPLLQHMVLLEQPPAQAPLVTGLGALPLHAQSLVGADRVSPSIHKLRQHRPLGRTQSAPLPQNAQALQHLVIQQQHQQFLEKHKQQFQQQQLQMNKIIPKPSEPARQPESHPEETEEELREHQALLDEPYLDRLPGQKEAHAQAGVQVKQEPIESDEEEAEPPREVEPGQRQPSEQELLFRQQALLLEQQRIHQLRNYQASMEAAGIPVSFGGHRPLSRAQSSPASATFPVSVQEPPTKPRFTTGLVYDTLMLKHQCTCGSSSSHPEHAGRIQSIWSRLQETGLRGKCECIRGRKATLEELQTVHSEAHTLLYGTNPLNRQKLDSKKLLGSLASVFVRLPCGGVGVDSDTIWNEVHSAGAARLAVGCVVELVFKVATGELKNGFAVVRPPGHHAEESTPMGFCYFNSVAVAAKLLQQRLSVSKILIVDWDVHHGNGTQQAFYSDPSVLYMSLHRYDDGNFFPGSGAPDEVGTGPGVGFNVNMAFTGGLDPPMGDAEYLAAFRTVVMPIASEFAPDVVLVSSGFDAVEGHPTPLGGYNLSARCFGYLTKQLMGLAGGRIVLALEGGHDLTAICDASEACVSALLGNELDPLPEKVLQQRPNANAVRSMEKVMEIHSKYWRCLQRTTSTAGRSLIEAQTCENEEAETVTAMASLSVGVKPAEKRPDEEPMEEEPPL

[17] = tested on: K562; assay: Ratio of SAHA AC50 to compound AC50 for human K562 cells using annexin-V/PI staining by flow cytometry; format: functional

| Structure (SMILES) | IC50 [1] | AC50 [2] | Activity [6] | Activity [7] | IC50 [11] | further results |
| --- | --- | --- | --- | --- | --- | --- |
| COc1cc(/C=C\c2ccc(OC)c(N)c2)cc(OC)c1 | 0.025 µM | 0.25 µM | – | – | – | – |
| O=C(CCCCCCC(=O)Nc1ccccc1)NO [VORINOSTAT] | – | 10 µM | Active | Active | – | Activity [3]: Active; Activity [4]: Active; Activity [5]: Active; Activity [8]: Active; Activity [9]: Active; Activity [10]: Active |
| O=C(CCCCCCNC(=O)c1ccc(-c2ccc(-c3cc(O)cc(O)c3)cc2)cc1)NO | 2.5 µM | 16 µM | – | – | 15.7 µM | – |
| COc1cc(/C=C/c2ccc(OC)c(NC(=O)CCCCCCC(=O)NO)c2)cc(OC)c1 | 0.7 µM | 5 µM | – | – | 0.8 µM | Activity [3]: Active; IC50 [12]: 1.3 µM; Activity [13]: Active; Activity [4]: Active; Activity [14]: 25%; Activity [5]: Active; fold change (FC) [15]: 2; IC50 [16]: 9.8 µM; Ratio [17]: 2; Activity [8]: Active; Activity [10]: Active |
| COc1cc(/C=C/c2ccc(OC)c(N)c2)cc(OC)c1 | 2.5 µM | 20 µM | Active | Active | – | – |
| Oc1ccc(-c2ccc(-c3cc(O)cc(O)c3)cc2)cc1 | – | > 50 µM | – | – | – | – |
| O=C(NO)c1ccc(-c2ccc(-c3cc(O)cc(O)c3)cc2)cc1 | 20 µM | > 50 µM | – | – | 8.9 µM | – |
| COc1cc(/C=C\c2ccc(OC)c(NC(=O)CCCCCCC(=O)NO)c2)cc(OC)c1 | 7.5 µM | 40 µM | Active | Active | 2.1 µM | IC50 [12]: 1.6 µM; IC50 [16]: 7.6 µM |
| O=C(CCCCCNC(=O)c1ccc(-c2ccc(-c3cc(O)cc(O)c3)cc2)cc1)NO | 6 µM | 38 µM | – | – | 0.9 µM | – |
